Results taken from ChEMBL document CHEMBL2202989, “New adamantane phenylalkylamines with σ-receptor binding affinity and anticancer activity, associated with putative antagonism of neuropathic pain” (J Med Chem, 2012).

Key:
BXPC-3 [1] = assay: Induction of apoptosis in human BxPC3 cells assessed as early apoptosis at 50 uM using annexin V/7-AAD by FACS analysis (reference value: 9 %); type: functional
Mus musculus = assay: Toxicity in SCID mouse assessed as mortality at 40 to 55 mg/kg, ip for 2 to 3 weeks; type: organism-based; design: route intraperitoneal; settings: in vivo
How it was run: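 CD-1 (male and female) and SCID mice dosed ip at 40−55 mg/kg in 5% Tween 80 for chronic 2−3 week regimens. Deaths and body weight loss compared with vehicle (Tween 80 or Cremophor) and reference-drug groups. Weight loss, neurological, behavioral and dietary changes recorded as toxicity signs.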

BXPC-3 [2] = assay: Induction of apoptosis in human BxPC3 cells assessed as total apoptotic death at 50 uM using annexin V/7-AAD by FACS analysis (reference value: 18 %); type: functional
How it was run: (§1)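 Cells plated 24 h before treatment, then exposed 24 h to 0.5, 5, 15 or 50 μM compound (final DMSO 0.5%); vehicle controls included. Cells scraped and stained with annexin V-FITC and 7-AAD for 15 min on ice in the dark. Flow cytometry with 488 nm excitation, 10,000 gated cells. Early apoptosis was annexin V+/7-AAD−, late was annexin V+/7-AAD+.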

[3] = Growth inhibition of human MSC cells after 48 hrs by SRB assay; type: cell-based
How it was run: (§2)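 Cells grown in RPMI 1640 with 5% heat-inactivated FCS, 2 mM L-glutamine and antibiotics, 37 °C, 5% CO2. Seeded at 3500–30000 cells/well and left 24 h before dosing. DMSO solutions added at 10-fold dilutions from 100 to 0.01 μM for 48 h. Cells TCA-fixed and SRB-stained, absorbance read at 540 nm; GI50 derived against the time-zero plate.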

SK-HEP1 = assay: Growth inhibition of human SKHEP1 cells after 48 hrs by SRB assay; type: functional; settings: SK-HEP1, 48 h; how it was run: as §2
PC-3 [4] = assay: Cell cycle arrest in human PC3 cells assessed as accumulation at sub G1 phase at 15 uM after 24 hrs using propidium iodide staining by FACS analysis (reference value: 4 %); type: functional
PC-3 [5] = assay: Antitumor activity against human PC3 cells xenografted in SCID mouse assessed as primary tumor occurrence at 55 mg/kg, ip administered 5 consecutive days in a week for two cycles measured after 2 cycles relative to control; type: functional; settings: route intraperitoneal
How it was run: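 PC3 xenografts were grown in SCID mice (10^6 cells per inoculum), 14 mice (28 tumors) per group, dosed ip from about 100 mm3. The test agent was given in 5% Tween 80; paclitaxel was given in Cremophor diluted in saline, with a vehicle of 1:1 ethanol/Cremophor diluted 1:3 in saline. Volume and %ΔT/ΔC were derived from caliper readings twice weekly. Occurrence of primary tumors and of axillary and bone metastases was scored (n = 7). Two-tailed t test.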

PC-3 [6] = assay: Induction of apoptosis in human PC3 cells assessed as early apoptosis at 0.5 uM using annexin V/7-AAD by FACS analysis (reference value: 5 %); type: functional
IGROV-1 [7] = assay: Induction of apoptosis in human IGROV1 cells assessed as early apoptosis at 15 uM using annexin V/7-AAD by FACS analysis (reference value: 9 %); type: functional
PC-3 [8] = assay: Cell cycle arrest in human PC3 cells assessed as accumulation at >G2/M phase at 0.5 uM after 24 hrs using propidium iodide staining by FACS analysis (reference value: 6 %); type: functional
BXPC-3 [9] = assay: Cell cycle arrest in human BxPC3 cells assessed as accumulation at G2 phase at 15 uM after 24 hrs using propidium iodide staining by FACS analysis (reference value: 12 %); type: functional
How it was run: (§3)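 Cells were plated 24 h before treatment and exposed for 24 h at final 0.5, 5, 15 and 50 μM in 0.5% DMSO, against vehicle-treated controls. Cells were then trypsinised and fixed in cold ethanol for 3 h at 4 °C. They were stained in a mix of RNase (200 μg/mL) and PI (1 mg/mL) for 45 min at room temperature in the dark. Flow cytometry used 488 nm excitation and 10 000 gated cells. Phase percentages were assigned from DNA content.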

BXPC-3 [10] = assay: Cell cycle arrest in human BxPC3 cells assessed as accumulation at S phase at 5 uM after 24 hrs using propidium iodide staining by FACS analysis (reference value: 33 %); type: functional; how it was run: as §3
PC-3 [11] = assay: Cell cycle arrest in human PC3 cells assessed as accumulation at S phase at 15 uM after 24 hrs using propidium iodide staining by FACS analysis (reference value: 42 %); type: functional
IGROV-1 [12] = assay: Cell cycle arrest in human IGROV1 cells assessed as accumulation at G1 phase at 15 uM after 24 hrs using propidium iodide staining by FACS analysis (reference value: 27 %); type: functional; how it was run: as §3
PC-3 [13] = assay: Induction of apoptosis in human PC3 cells assessed as healthy cells at 15 uM using annexin V/7-AAD by FACS analysis (reference value: 91 %); type: functional
OVCAR-5 = assay: Antitumor activity against human OVCAR5 cells xenografted in SCID mouse assessed as axillary metastasis at 55 mg/kg, ip administered 5 consecutive days in a week for two cycles measured after 2 cycles relative to control; type: functional; settings: OVCAR-5, ip, route intraperitoneal, read-out: TGI
How it was run: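 SCID mice carried OVCAR5 xenografts (10^6 cells per inoculum), 16 mice (32 tumors) per group, with ip dosing in 5% Tween 80 from a tumor volume of about 100 mm3. Caliper volume was measured twice weekly and %ΔT/ΔC derived. At termination, primary tumors were weighed and secondary metastases were scored at axillary and bone sites (n = 7−8). Two-tailed t test.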

BXPC-3 [14] = assay: Induction of apoptosis in human BxPC3 cells assessed as early apoptosis at 5 uM using annexin V/7-AAD by FACS analysis (reference value: 9 %); type: functional
BXPC-3 [15] = assay: Antitumor activity against human BxPC3 cells xenografted in SCID mouse assessed as tumor growth inhibition at 45 mg/kg, ip administered 3 consecutives days per week for three cycles measured after 3 cycles relative to control; type: functional; settings: BXPC-3, ip, route intraperitoneal, read-out: TGI
How it was run: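 BxPC3 xenografts were grown in SCID mice from inocula of 10^6 exponentially growing cells, with 10 mice (20 tumors) per group. Treatment started ip once tumors averaged about 100 mm3. The test agent was given in 5% Tween 80 and gemcitabine in water for injection. Tumor volume was measured by caliper twice weekly and %ΔT/ΔC was computed; two-tailed Student's t test.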

BXPC-3 [16] = assay: Induction of apoptosis in human BxPC3 cells assessed as total apoptotic death at 0.5 uM using annexin V/7-AAD by FACS analysis (reference value: 18 %); type: functional; how it was run: as §1
IGROV-1 [17] = assay: Cell cycle arrest in human IGROV1 cells assessed as accumulation at G2 phase at 15 uM after 24 hrs using propidium iodide staining by FACS analysis (reference value: 19 %); type: functional
PC-3 [18] = assay: Cell cycle arrest in human PC3 cells assessed as accumulation at G2 phase at 5 uM after 24 hrs using propidium iodide staining by FACS analysis (reference value: 12 %); type: functional
IGROV-1 [19] = assay: Cell cycle arrest in human IGROV1 cells assessed as accumulation at G1 phase at 50 uM after 24 hrs using propidium iodide staining by FACS analysis (reference value: 27 %); type: functional; how it was run: as §3
MCF7 = assay: Growth inhibition of human MCF7 cells after 48 hrs by SRB assay; type: functional; settings: MCF7, 48 h; how it was run: as §2
[20] = read-out: LC50 (the source's name)

CN1CCN(CCCc2ccc(C(c3ccccc3)C34CC5CC(CC(C5)C3)C4)cc2)CC1 (configuration not stated)
Activity (BXPC-3 [1]): 2% | Activity (Mus musculus): Non-toxic | Activity (BXPC-3 [2]): 46% | TGI [3]: 30.9 µM | GI50 (SK-HEP1): 3.49 µM | TGI (SK-HEP1): 6.37 µM | CC50 (SK-HEP1; [20]): 0.00924 µM | Activity (PC-3 [4]): 25% | Activity (PC-3 [5]): 100% | Activity (PC-3 [6]): 3% | Activity (IGROV-1 [7]): 37% | Activity (PC-3 [8]): 7% | Activity (BXPC-3 [9]): 12% | Activity (BXPC-3 [10]): 23% | Activity (PC-3 [11]): 31% | Activity (IGROV-1 [12]): 23% | Activity (PC-3 [13]): 71% | inhibition in vivo at 55 mg/kg (OVCAR-5): 25% | Activity (BXPC-3 [14]): 11% | inhibition in vivo at 45 mg/kg (BXPC-3 [15]): 37.2% | Activity (BXPC-3 [16]): 17% | Activity (IGROV-1 [17]): 27% | Activity (PC-3 [18]): 10% | Activity (IGROV-1 [19]): 30% | GI50 (MCF7): 3.2 µM | TGI (MCF7): 6.1 µM | CC50 (MCF7; [20]): 0.009 µM
